The record followed here is ChEMBL document CHEMBL1127085, “Derivatives of 2-(dipropylamino)tetralin: effect of the C8-substituent on the interaction with 5-HT1A receptors” (J Med Chem, 1993).

The target of experiment [1] is T1, 5-hydroxytryptamine receptor 1A (Rattus norvegicus, UniProt P19327).
T1 sequence (P19327 whole entry): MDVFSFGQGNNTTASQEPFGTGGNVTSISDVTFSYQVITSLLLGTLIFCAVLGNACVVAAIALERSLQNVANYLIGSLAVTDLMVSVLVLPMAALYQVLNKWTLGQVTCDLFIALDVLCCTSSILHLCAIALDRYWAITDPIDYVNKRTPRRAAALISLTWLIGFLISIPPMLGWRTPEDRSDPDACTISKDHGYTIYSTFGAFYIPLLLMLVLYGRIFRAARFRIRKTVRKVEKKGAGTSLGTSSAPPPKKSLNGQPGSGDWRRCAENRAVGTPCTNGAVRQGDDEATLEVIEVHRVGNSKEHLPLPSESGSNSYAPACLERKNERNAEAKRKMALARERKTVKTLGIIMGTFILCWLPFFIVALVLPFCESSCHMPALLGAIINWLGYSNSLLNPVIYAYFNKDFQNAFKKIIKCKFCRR
The experiment is described as follows: Binding affinity of 5-hydroxytryptamine 1A receptor using [3H]-8-OH-DPAT as radioligand. The gist of the method:
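Membranes from cortex and hippocampus of male Sprague-Dawley rats, pooled from at least six rats, preincubated with 10 µM pargyline. Assay used 2 nM [3H]-8-OH-DPAT, test compound at 1-300 nM and 5 mg/mL tissue in 50 mM Tris-HCl with 4.0 mM CaCl2 and 5.7 mM ascorbate, pH 7.5. Incubated 10 min at 37 °C, filtered on GF/B, scintillation counted.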

The target in experiment [2] is T2, 5-hydroxytryptamine receptor 1A (Rattus norvegicus) (UniProt P19327).
T2 sequence (whole entry): T1 sequence (P19327 whole entry)
Description: Induction of clear-cut 5-HT motor syndrome in reserpine (5 mg/kg, sc) pretreated rats at the dose of 32 micro mol/kg. Type of experiment: functional, organism-based.

The target in experiment [3] is T2, 5-hydroxytryptamine receptor 1A (Rattus norvegicus). The experiment is described as follows: Induction of clear-cut 5-HT motor syndrome in reserpine (5 mg/Kg, sc) pretreated rats at the dose of 32 uM/Kg. Type of experiment: functional, organism-based.
Experiment [4] has the same target. The experiment is described as follows: Induction of clear-cut 5-HT motor syndrome in normal rats at the dose of 32 micro mol/kg. Type of experiment: functional.
For experiment [5] the target is unchanged. Description: Antagonistic effect on 5-HT syndrome or behavior of rat induced by (R)-1 at the dose of 32 and 1.0 umol/kg of compound (R)-1. Type of experiment: functional. The method, boiled down: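 Compound (32 µmol/kg sc) or saline injected 10 min before (R)-8-OH-DPAT (1.0 µmol/kg sc). Flat body posture, forepaw treading and hindlimb abduction scored during 30 min of observation. Results as number of rats showing the behaviour out of number tested; Fisher's exact probability test.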

Experiment [6] has the same target. Description: 5-HT (serotonin) turnover in rat hippocampus. Type of experiment: functional, tissue-based. The gist of the method:
(§1)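 Rats given compound sc in 0.9% NaCl (screening dose typically 32 µmol/kg); decapitated about 30 min after dosing. Hippocampus and corpus striatum dissected and frozen. Perchloric acid homogenates analysed by HPLC with electrochemical detection. Turnover taken as 5-HIAA/5-HT or DOPAC/DA, expressed as percent of saline control. Means ± SEM; n = 5-7 controls, 4-6 treated. ANOVA with Tukey test.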

Experiment [7] deals with T3, Dopamine receptor (Rattus norvegicus) (UniProt P25115+P19020+P30729+P18901+P61169). Description: Dopamine (DA) turnover in rat corpus striatum. Type of experiment: functional, tissue-based. The gist of the method:
as §1

The subject of experiment [8] is Rattus norvegicus. The experiment is described as follows: Antagonistic effect on body temperature of rat induced by (R)-1 at the dose of 32 and 1.0 umol/kg of compound (R)-1. Type of experiment: functional. The method, boiled down: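 Compound (32 µmol/kg sc) or saline injected 10 min before (R)-8-OH-DPAT (1.0 µmol/kg sc). Colonic temperature taken before injection and 30 min later; result is the change from the preinjection value. One-way ANOVA with Tukey HSD test.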

In experiment [9] the test system is Rattus norvegicus. The experiment is described as follows: Change in body temperature of rats upon administration after 30 minutes. Type of experiment: functional. The gist of the method: (§2)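 Colonic temperature taken with an electrical thermometer probe 3.5 cm deep, before and 30 min after sc injection in saline. Change reported in °C as mean ± SEM; animal numbers as in the cage-leaving test. ANOVA with Tukey test.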

In experiment [10] the target is T2, 5-hydroxytryptamine receptor 1A (Rattus norvegicus). Description: Number of rats displaying the 5-HT syndrome or leaving the cage out of the number of rats tested. Type of experiment: functional.
The target in experiment [11] is T3, Dopamine receptor (Rattus norvegicus). Description: Effect of accumulation of DOPA in rat striatum at the dose of 32 umol/kg. Type of experiment: functional, tissue-based. The method, boiled down: (§3)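 Test compound given sc in 0.9% NaCl. NSD 1015 (287 µmol/kg sc) given 30 min later to inhibit aromatic L-amino acid decarboxylase; rats decapitated after a further 30 min. Hippocampus and striatum stored at -40 °C for up to 1 week. Perchloric acid homogenates with α-methyl-5-hydroxytryptophan internal standard; 5-HTP and DOPA measured by HPLC-EC. Percent of control, means ± SEM; ANOVA with Tukey test.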

Experiment [12] has as its target T2, 5-hydroxytryptamine receptor 1A (Rattus norvegicus). The experiment is described as follows: Effect of 5-HT accumulation in rat hippocampus at the dose of 32 umol/kg (p<0.01). Type of experiment: functional, tissue-based. The gist of the method: as §3
Experiment [13] concerns Rattus norvegicus. The experiment is described as follows: Change in body temperature of rats upon administration after 30 minutes (p<0.01). Type of experiment: functional. The method, boiled down: as §2
Experiment [14] concerns the target T2, 5-hydroxytryptamine receptor 1A (Rattus norvegicus). Description: 5-HT (serotonin) turnover in rat hippocampus (p<0.05). Type of experiment: functional, tissue-based. The method, boiled down: (§4)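 Rats dosed sc (screening dose typically 32 µmol/kg, in 0.9% NaCl, 2 mL/kg); decapitated 5-10 min after the 30-min rating, […]. Hippocampus dissected and frozen. 5-HIAA/5-HT ratio measured by HPLC with electrochemical detection (+0.85 V) after perchloric acid homogenisation. Reported as percent of saline control, mean ± SEM, n = 4-6 per group; ANOVA with Tukey test.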

Experiment [15] concerns Rattus norvegicus. The experiment is described as follows: Induction of clear-cut 5-HT motor syndrome in normal rats at the dose of 32 umol/kg. Type of experiment: functional.
The test system of experiment [16] is Rattus norvegicus. Description: Induction of clear-cut 5-HT motor syndrome in reserpine (5 mg/Kg, sc) pretreated rats at the dose of 10 uM/Kg. Type of experiment: functional.
The subject of experiment [17] is Rattus norvegicus. The experiment is described as follows: Induction of clear-cut 5-HT motor syndrome in reserpine (5 mg/Kg, sc) pretreated rats at the dose of 1 uM/Kg. Type of experiment: functional.
For experiment [18], the target named is T2, 5-hydroxytryptamine receptor 1A (Rattus norvegicus). Description: 5-HT (serotonin) turnover in rat hippocampus (p<0.01). Type of experiment: functional, tissue-based. The method, boiled down: as §4

Structures are written as SMILES.

What is called Ki is the dissociation constant of the complex between target and ligand, obtained from inhibition or displacement. Read a low Ki as tighter binding. Turning to `CCCN(CCC)C1CCc2cccc(-c3ccccc3)c2C1` (racemic), in experiment [1], the Ki turned out to be 12 nM. Moreover, in experiment [2], the Behavioral effect was 0.

`CCCCC(=O)c1cccc2c1CC(N(CCC)CCC)CC2` (racemic): the Ki in experiment [1] worked out at 19 nM. Moreover, in [3], the Behavioral effect was found to be 4.

Regarding `CCCN(CCC)[C@H]1CCc2cccc(-c3ccccc3)c2C1`, the Behavioral effect in experiment [4] and in experiment [2] was 0 each time. The compound also registered an Effect in experiment [5] of 4. Also, the results for the Turnover in experiment [6] and in [7] were 98 and 99, respectively. Also, the Temperature in [8] is given as -2.58; in experiment [9], 0.6. The compound also gave a No. of rats in experiment [10] of 4.

Take `CCCN(CCC)[C@H]1CCc2cccc(C)c2C1`: the Accumulation was found to be 119 in [11] and 64 in [12]. Moreover, the Behavioral effect is 4 in experiment [4] and 0 in experiment [2]. The Turnover was determined as 79 in [6] and 80 in [7]. The compound further showed a Temperature in experiment [13] of -2.3. Further, the No. of rats in experiment [10] worked out at 0.

With `CCCN(CCC)[C@H]1CCc2cccc(CO)c2C1`, in [1], the Ki turned out to be 130 nM. Also, the Accumulation stood at 101 in experiment [11] and 58 in experiment [12]. Besides, the Behavioral effect in experiment [4] amounted to 4; in experiment [2], 0. For the same compound, the Turnover in experiment [14] turned out to be 75; in experiment [7], 121. Moreover, in experiment [9], the Temperature is reported as -2.2. In experiment [10], this compound registered a No. of rats of 0.

In experiment [4], `CCCN(CCC)[C@H]1CCc2cccc(OC)c2C1` displayed a Behavioral effect of 4. Further, the Turnover in experiment [14] was determined as 80; in experiment [7], 79. The compound also displayed a Temperature in experiment [9] of -1.5. Further, the No. of rats in experiment [10] amounted to 0.

For `CCCN(CCC)C1CCc2cccc(C)c2C1` (racemic), in experiment [1], the Ki is 42 nM.

`CCCN(CCC)[C@H]1CCc2cccc(OS(=O)(=O)C(F)(F)F)c2C1` gave a Behavioral effect in experiment [15] of 0. The Effect in experiment [5] turned out to be 4. In addition, the values for the Turnover in experiment [6] and in experiment [7] were 84 and 104, respectively. The Temperature in [8] is listed as -3.18; in experiment [9] it was 0.5. The compound also displayed a No. of rats in experiment [10] of 1.

Consider `CCCN(CCC)[C@@H]1CCc2cccc(C#N)c2C1`, for which the Ki in experiment [1] was determined as 19 nM. Also, the Behavioral effect in experiment [16] is recorded as 3.

Compound `CCCN(CCC)C1CCc2cccc(C(N)=O)c2C1` (racemic) had a Ki in [1] of 6 nM. In [3], the Behavioral effect worked out at 4.

The compound `CCCN(CCC)[C@H]1CCc2cccc(C#N)c2C1` had a Ki in [1] of 37 nM. The Behavioral effect in experiment [3] is 4.

As to `CCCN(CCC)C1CCc2cccc(C(C)=O)c2C1` (racemic), the Ki in experiment [1] was 0.9 nM. Besides, in [17], the Behavioral effect was 4.

For `CCCN(CCC)[C@@H]1CCc2cccc(-c3ccccc3)c2C1`, the Behavioral effect in [4] and in [2] was 0 throughout. This compound also returned an Effect in [5] of 4. Also, the Turnover in [6] was 98; in experiment [7], 85. The Temperature is on record as -3.68 in experiment [8] and 0.3 in experiment [13]. Moreover, the No. of rats in [10] was found to be 3.

For `CCCN(CCC)C1CCc2cccc(C#N)c2C1` (racemic), in [1], the affinity, expressed as Ki, was 26 nM. The Behavioral effect in experiment [3] worked out at 3.

In the case of `CCCN(CCC)C1CCc2cccc(C(=O)c3ccccc3)c2C1` (racemic), the Ki in [1] came to 2.8 nM. This counts as single-digit nanomolar.

Turning to `CCCN(CCC)C1CCc2cccc(OS(=O)(=O)C(F)(F)F)c2C1` (racemic), the Behavioral effect in experiment [2] was found to be 0.

As to `C#Cc1cccc2c1C[C@@H](N(CCC)CCC)CC2`, in [1], the Ki was 16 nM. The figures for the Accumulation in [11] and in experiment [12] were 95 and 31, respectively. The Behavioral effect in experiment [4] and in experiment [2] was 4 each time. The Turnover in experiment [18] came out at 66; in [7], 82. Moreover, the Temperature in [13] is -2.8. The No. of rats in experiment [10] was 0.
